CRFBP-R2 block = CRF-BP/CRF-R2 complex antagonism | HEK293 CRF-R2/CRF-BP, CRF-induced calcium fluorescence | 0.59% of 350,000 active | inhibition, % at 11.8 µM;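 active means inhibition of the ligand-induced calcium signal above about 50% at the single tested concentration, limit read from the data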
TRPN1 ag = agonists of zebrafish TRPN1 channel; activation, % at 3 µM; 0.18% of 220,000 active; HEK293 zebrafish TRPN1-YFP, Fluo-8 calcium fluorescence; 100% = response to 87 µM carbachol;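 active means activation above its plate's cutoff, the mean activation of test wells on that plate plus 3 SD, cut at about 19% in these data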;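 further: 0% = DMSO alone and 100% = 87 µM carbachol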
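Material: zebrafish TRPN1-YFP in HEK293 cells; Doses: single test compound dose, 3 µM nominal, 0.3% DMSO; Timing: dye loading 1 h at 37 °C, then 30 min room temperature; Technique: intracellular calcium fluorescence with Fluo-8; Benchmarks: high carbachol 87 µM, low DMSO alone.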
TRPML3 ag = human mucolipin-3 channel agonism; Q8TDD5; HEK293 TRPML3-YFP, Fluo-8 calcium fluorescence; 100% = the carbachol control signal; activation, % at 3 µM; 0.29% of 220,000 active; AID 1448;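 active means activation above its plate's cutoff, the mean activation of the plate's test wells plus 3 SD, cut at about 12% in these data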;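 further: 0% = DMSO only wells and 100% = carbachol wells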
Target sequence (Q8TDD5 whole entry, looked up): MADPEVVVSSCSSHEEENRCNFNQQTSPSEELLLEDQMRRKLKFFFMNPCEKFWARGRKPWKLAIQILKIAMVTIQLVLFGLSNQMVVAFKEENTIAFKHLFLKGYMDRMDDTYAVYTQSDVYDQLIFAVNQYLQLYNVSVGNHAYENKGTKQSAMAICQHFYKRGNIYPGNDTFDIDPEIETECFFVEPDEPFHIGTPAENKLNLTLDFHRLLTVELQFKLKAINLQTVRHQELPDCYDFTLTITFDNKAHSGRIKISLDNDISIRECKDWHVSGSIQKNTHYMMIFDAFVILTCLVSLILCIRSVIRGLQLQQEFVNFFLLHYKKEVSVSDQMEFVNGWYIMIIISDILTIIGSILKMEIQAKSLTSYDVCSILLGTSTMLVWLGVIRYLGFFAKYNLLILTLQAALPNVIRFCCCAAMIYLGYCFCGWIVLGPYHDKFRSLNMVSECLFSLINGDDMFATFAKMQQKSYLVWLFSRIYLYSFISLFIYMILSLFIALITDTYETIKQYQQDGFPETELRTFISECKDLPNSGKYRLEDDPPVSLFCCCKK
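Material: TRPML3-YFP stable HEK293 cells | Dosing: One concentration, 3 µM nominal, 0.3% DMSO | Timing: 125 s total fluorescence read per well | Technique: Fluo-8 calcium dye fluorescence, ex 470-495, em 515-575 nm | Measure: Percent activation from peak-to-basal fluorescence ratio, scaled between DMSO and carbachol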
IMP-1 inh = blocks Pseudomonas aeruginosa IMP-1 metallo-beta-lactamase; inhibition, % at 5.6 µM; 0.45% of 290,000 active; purified IMP-1, nitrocefin hydrolysis, epi-absorbance fluorescence;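 active means inhibition above the mean plus 3 SD of all compounds in the same screening run, cut at about 4.5% in these data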;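 further: 0% = IMP-1 with DMSO and 100% = DMSO wells lacking enzyme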
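System – purified recombinant IMP-1 beta-lactamase · Input – IMP-1 dispensed at 0.2 nM · Timing – 15 min preincubation plus 25 min reaction at 25 °C · Signal – Epi-absorbance fluorescence, 480 nm excitation, 530 nm emission · Measure – percent IMP-1 inhibition derived from blank-referenced optical density · Controls – Enzyme-plus-DMSO low control, enzyme-free DMSO high control · Replication – singlicate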
CRFR2-BP ag = CRF-BP/CRF-R2 complex agonism; HEK293 CRF-R2/CRF-BP, calcium dye fluorescence (FLIPR); percent of saturating CRF peptide response; 0.46% of 350,000 active; activation, % at 13.2 µM; AID 588473;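 active means activation of at least 50%, plus an integration ratio under a set limit after plate pattern correction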;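 further: plate controls were neutral control wells without compound for no effect and CRF at EC100 for full effect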
VIM-2 inh = blocks Pseudomonas aeruginosa VIM-2 metallo-beta-lactamase; 0.89% of 290,000 active; purified VIM-2, nitrocefin hydrolysis, epi-absorbance fluorescence; inhibition, % at 5.6 µM; AID 1527;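 active means inhibition above the mean of all tested compounds plus 3 SD, cutoff set per screening run, cut at about 7.5% in these data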;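 further: red hydrolysis product quenches plate fluorescence so inhibitors raise well fluorescence; 0% = enzyme with DMSO and 100% = DMSO without enzyme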
The depositor's hits bear a star; / = no result shown. An excerpt weighted towards active compounds, which were near 2.1% of everything screened.

SMILES	CRFBP-R2 block	TRPN1 ag	TRPML3 ag	IMP-1 inh	CRFR2-BP ag	VIM-2 inh
CCC(=O)Nc1ccc(N2CCN(Cc3ccccc3)CC2)cc1	-9	1	1	-1	2	0
O=C(NCC(c1ccco1)N1CCN(c2ccc(F)cc2)CC1)C1CCCCC1 (stereo not drawn)	1	/	/	/	0	/
FC(F)(F)c1ccccc1-n1c(-c2ccco2)n[nH]c1=S	20	/	/	-1	14	9.9*
O=C(Nc1ccc(Cl)cc1C(=O)NCc1cccnc1)c1ccco1	-15	0	0	3	-4	0
C#CC[N+](C)(C)CCCCCCCCCC	-4	0	0	-1	8	-2
Cc1cc(C)cc(N(C(=O)c2nsc(Cl)c2Cl)C(C(=O)NC2CCCC2)c2ccc(O)cc2)c1 (stereo not drawn)	73*	-2	-1	-1	-2	-3
COC(=O)c1cc(OC)c(OC)cc1NC(=O)c1c(-c2ccccc2Cl)noc1C	63*	0	0	0	0	-2
Nc1ccc(N=Nc2ccccc2)cc1[N+](=O)[O-]	63*	/	/	/	3	/
CCN(CC(=O)Nc1c(F)cccc1F)C(=O)C1CC1C (stereo not drawn)	0	/	/	/	0	/
Cc1ccccc1N1CC(C(=O)N2CCCCCC2)CC1=O (stereo not drawn)	-2	/	/	/	-1	/
Cn1c(NCc2cccnc2)nc2c1c(=O)n(Cc1ccccc1F)c(=O)n2C	8	0	0	-3	0	8.3*
Cc1nc2c(c(=O)c3ccccc3n2C)c(=O)n1C1CCCCCC1	4	14	0	1	51*	3
Cc1cc(NC(=O)COC(=O)CCNS(=O)(=O)c2c(Cl)cccc2Cl)no1	3	1	1	-3	-1	-2
O=C(CN1CCN(c2ccc(C(F)(F)F)cn2)CC1)NCc1ccc2c(c1)OCO2	12	8	2	-3	-1	-2
FC(F)(F)c1ccccc1-c1nc(-c2ccncc2)no1	57*	/	/	-1	-1	-2
COC(=O)c1ccc(CNC(=O)COC(=O)c2ccccc2-c2ccccc2)cc1	12	/	/	/	0	/
Cc1ccc(CC2C(=O)N(c3cc(Cl)ccn3)C(=O)C2C)cc1 (stereo not drawn)	2	-1	0	13*	0	0
Cc1cc(NCc2ccccc2)n2ncc(-c3ccccc3)c2n1	-10	/	/	-4	0	-3
CCOc1cc(/C=N/N2CCOCC2)ccc1OCc1ccc(C(=O)OC)o1	-3	382*	144*	-2	0	0
CCN(CC(=O)Nc1c(F)cccc1F)C(=O)c1ccc(S(=O)(=O)N2CCC(C)CC2)cc1	122*	/	/	/	-1	/
CC(Oc1ccc2c(c1)oc(=O)c1ccccc12)C(=O)NCCCN1CCOCC1 (stereo not drawn)	-12	/	/	-3	2	12*
COc1ccc(OC2C(=O)N(c3cc(C)ccc3C)C2c2ccc(OC)c(OC)c2)cc1 (stereo not drawn)	51*	0	0	-3	2	-2
COc1cc(CNCc2ccncc2)cc(OC)c1OC	-3	/	/	6.1*	0	1
CC(NC(=O)CC(c1ccccc1)c1cc(Cl)ccc1O)c1ccccc1 (stereo not drawn)	52*	-3	-1	-2	-2	2
CC(=O)N1CCN(C(=S)c2ccc(N(C)C)cc2)CC1	19	0	0	-3	-2	1
SMILES	CRFBP-R2 block	TRPN1 ag	TRPML3 ag	IMP-1 inh	CRFR2-BP ag	VIM-2 inh
CN(CC(=O)Nc1ccc(F)cc1)C(=O)C1CCN(C(=O)Nc2ccccc2)CC1	-3	/	/	/	0	/
Cc1ccc(Nc2ncc3c(=O)[nH][nH]c(=O)c3n2)cc1	-4	/	/	/	-2	/
O=c1c2ccccc2n(Cc2ccc(F)cc2)c(=O)n1C1CCCC1	81*	0	-1	-1	8	2
COc1ccc(C(C[N+](=O)[O-])c2c(C)[nH]c3ccccc23)cc1OC (stereo not drawn)	-7	0	0	13*	-2	0
O=C1c2ccccc2S(=O)(=O)N1Cc1nnc(-c2ccccc2Br)o1	-14	0	0	-1	-6	4
O=C1CSC(=S)N1N=Cc1c(F)cccc1Cl	29	/	/	/	55*	/
Cc1snc(SCC(=O)c2ccc(F)cc2)c1C#N	4	-1	0	-2	-2	0
CCn1c(=O)c2cc(C(=O)N(C)CC(OC)OC)sc2c2ccccc21	37	/	/	-3	-4	7
CC1CCN(C(=O)c2[nH]cnc2C(=O)N[C@@H](C)C(=O)OC(C)(C)C)CC1	54*	/	/	/	26	/
COc1ccc(C2=C/C(=C/c3cccnc3)C(=O)O2)cc1OC	-104	0	1	-2	144*	0
COc1cc([C@H]2[C@@H]3CCCC[C@]3(O)CCN2CC(=O)Nc2ccc(C)cc2C)ccc1O	-2	0	0	-2	-5	-1
O=C(Nc1ccc([N+](=O)[O-])cc1)Nc1ccc(N2CCOCC2)c2nonc12	30	-1	1	-2	3	-3
Cc1cccc(C)c1N1CCN(C(=O)c2ccc3c(c2)OCO3)CC1	61*	/	/	-1	0	1
Cc1ccc(-c2nnc3c4ccccc4c(C)nn23)cc1S(=O)(=O)N1CCN(C)CC1	-22	1	0	-2	-1	12*
Cc1[nH]n(-c2ccc([N+](=O)[O-])cc2)c(=O)c1/C=N/N1CCOCC1	0	1	1	0	-3	-3
CCOC(=O)c1ccc(NC(=S)N2CCN(CCNC3=CC(=O)CC(C)(C)C3)CC2)cc1	14	-1	0	-4	4	-3
CC(C)c1ccc(N(C(=O)CNC(=O)c2ccco2)C(C(=O)NC2CCCC2)c2cccnc2)cc1 (stereo not drawn)	-2	/	/	-2	-4	-1
Cc1ccc(S(=O)(=O)c2cc3ccccc3oc2=O)cc1	-7	2	0	-1	-2	-1
O=C(CNC(=O)c1ccc2ccccc2c1)NCc1ccc(F)cc1	2	/	/	-3	-1	-3
CCCCCn1c(=NC(=O)c2cccnc2)c(C#N)cc2c(=O)n3cccc(C)c3nc21	-22	/	/	/	63*	/
COc1ccccc1NC(=O)N(C)C[C@@H]1OCc2cnnn2CCCC(=O)N([C@@H](C)CO)C[C@@H]1C	-13	/	/	/	0	/
COc1ccc(O)c(/C=N/NC(=S)Nc2cccc(S(=O)(=O)N(C)C)c2)c1	-16	9	2	-4	1	11*

Screens: PubChem, several laboratories
